Experimental findings from ChEMBL document CHEMBL4002575, “Progress in the development of β-lactams as N-Acylethanolamine Acid Amidase (NAAA) inhibitors: Synthesis and SAR study of new, potent N-O-substituted derivatives” (Eur J Med Chem, 2017) are described below.

Data set [1] addresses T1, N-acylethanolamine-hydrolyzing acid amidase (Homo sapiens, UniProt Q02083).
T1 sequence (Q02083 whole entry): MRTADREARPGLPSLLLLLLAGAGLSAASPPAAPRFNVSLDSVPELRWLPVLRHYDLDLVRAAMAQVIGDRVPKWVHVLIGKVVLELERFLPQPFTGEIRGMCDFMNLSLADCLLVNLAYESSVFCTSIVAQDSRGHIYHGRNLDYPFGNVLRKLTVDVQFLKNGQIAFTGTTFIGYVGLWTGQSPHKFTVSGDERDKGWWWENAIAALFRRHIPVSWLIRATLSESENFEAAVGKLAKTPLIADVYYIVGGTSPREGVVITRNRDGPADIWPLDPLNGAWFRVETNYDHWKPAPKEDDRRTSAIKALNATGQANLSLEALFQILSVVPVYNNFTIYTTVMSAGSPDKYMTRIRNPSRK
As to the kind of experiment: Inhibition of recombinant human spleen NAAA expressed in HEK293 cells using PAMCA as substrate preincubated for 10 mins followed by substrate addition measured after 50 mins by fluorescence assay.

For another data set, the target named is T2, Acid ceramidase (Homo sapiens, UniProt Q13510).
T2 sequence (Q13510 whole entry): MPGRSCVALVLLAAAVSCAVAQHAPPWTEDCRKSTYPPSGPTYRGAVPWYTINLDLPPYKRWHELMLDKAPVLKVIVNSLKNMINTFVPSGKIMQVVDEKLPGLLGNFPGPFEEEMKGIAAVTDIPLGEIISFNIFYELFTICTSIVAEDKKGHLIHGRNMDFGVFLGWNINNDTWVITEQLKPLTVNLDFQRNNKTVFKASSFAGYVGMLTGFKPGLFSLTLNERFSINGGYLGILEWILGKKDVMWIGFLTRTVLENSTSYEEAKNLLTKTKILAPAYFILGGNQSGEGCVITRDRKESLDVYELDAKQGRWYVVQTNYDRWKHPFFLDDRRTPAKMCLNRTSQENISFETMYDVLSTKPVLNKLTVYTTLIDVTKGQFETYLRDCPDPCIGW
Put plainly: Inhibition of human acid ceramidase expressed in HEK293 cells using N-[(1S,2R)-2-hydroxy-1-(hydroxymethyl)-4-(2-oxochromen-7-yl)-oxybutyl]dodecanamide as substrate preincubated for 10 mins followed by substrate addition measured after 3 hrs by fluorescence assay. It counts as cell-based. An outline of the steps:
(§1)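 Human acid ceramidase fluorogenic assay. IC50 taken as the mean of three determinations.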

Data set [2] concerns Mus musculus. As to the kind of experiment: Analgesic activity in CD1 mouse assessed as inhibition of carrageenan-induced heat hyperalgesia at 0.5 to 50 ug/paw administered intraplantarly post carrageenan challenge measured over 2 to 48 hrs. It counts as functional. A digest of the protocol: (§2)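 Male CD1 mice (25-30 g). Paw edema induced by λ-carrageenan (1% w/v in sterile water, 50 µl) injected into the left hind paw. A fresh suspension in 80% sterile saline/10% PEG-400/10% Tween 80 (10 µl per animal) was given by intraplantar injection just after carrageenan, as a single dose of 0.5–50 µg/paw. Edema was read by plethysmometer and heat hyperalgesia by behavioural test, both blind.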

A short description of data set [3]: Half life in rat plasma at 2 uM after 2 hrs by LC/MS-MS method. It counts as ADME, cell-free.
A short description of data set [4]: Apparent half life in PBS at pH 7.4 at 1 uM at 37 degC after 24 hrs in presence of 10% MeCN by UPLC-MS method. It is filed as physicochemical. The note with it: read-out: t1/2(app). An outline of the steps:
(§3)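 Compound incubated 24 h at 37 °C in 0.01 M PBS, pH 7.4, containing 10% MeCN.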

In data set [5] the target is T3, Fatty-acid amide hydrolase 1 (Homo sapiens) (UniProt O00519).
T3 sequence (whole entry): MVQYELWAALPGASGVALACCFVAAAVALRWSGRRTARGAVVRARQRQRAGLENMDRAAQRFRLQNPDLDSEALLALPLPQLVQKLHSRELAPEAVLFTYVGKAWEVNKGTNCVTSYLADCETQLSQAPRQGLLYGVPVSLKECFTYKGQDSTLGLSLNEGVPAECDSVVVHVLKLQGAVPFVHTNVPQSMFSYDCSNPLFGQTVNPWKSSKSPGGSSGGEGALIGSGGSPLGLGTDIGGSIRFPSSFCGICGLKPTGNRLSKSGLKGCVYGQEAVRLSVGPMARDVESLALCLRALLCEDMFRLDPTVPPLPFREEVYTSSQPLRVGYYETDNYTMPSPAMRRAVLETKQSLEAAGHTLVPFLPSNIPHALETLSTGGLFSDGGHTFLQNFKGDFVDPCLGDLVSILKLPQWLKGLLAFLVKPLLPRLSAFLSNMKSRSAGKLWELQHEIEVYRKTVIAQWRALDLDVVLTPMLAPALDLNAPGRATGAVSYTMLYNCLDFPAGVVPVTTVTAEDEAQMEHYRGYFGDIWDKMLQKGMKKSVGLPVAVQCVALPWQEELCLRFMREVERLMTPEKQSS
Put plainly: Inhibition of human FAAH1 expressed in HEK293 cells at 10 uM using [3H]anandamide as substrate preincubated for 10 mins followed by substrate addition measured after 30 mins by liquid scintillation counting method relative to control.

The subject of data set [6] is Mus musculus. Put plainly: Antiinflammatory activity in CD1 mouse assessed as inhibition of carrageenan-induced paw edema at 0.5 to 50 ug/paw administered intraplantarly post carrageenan challenge measured over 2 to 48 hrs by plethysmometer. It counts as functional. A digest of the protocol: as §2
Data set [7] in a line: Half life in mouse plasma at 2 uM after 2 hrs by LC/MS-MS method. It counts as ADME, cell-free.
The species named for a further data set is Homo sapiens. As to the kind of experiment: Selectivity ratio of IC50 for human acid ceramidase to IC50 for recombinant human spleen NAAA. A digest of the protocol: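 Ratio of h-AC IC50 to h-NAAA IC50, each the mean of three determinations in fluorogenic assays. The NAAA was recombinant human enzyme overexpressed in HEK293 cells, purified, then activated for 3 h at 37 °C at pH 4.5 (phosphate/citrate, 3 mM DTT, 0.1% Triton X-100). The NAAA substrate was PAMCA (hexadecanamide of 7-amino-4-methylcoumarin).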

The nature of data set [8]: Chemical stability in PBS at pH 7.4 assessed as parent compound remaining at 1 uM at 37 degC after 24 hrs in presence of 10% MeCN by UPLC-MS method. It counts as physicochemical. The note with it: read-out: Stability. A digest of the protocol: as §3
A further data set relates to Rattus norvegicus. Put plainly: Oral bioavailability in Sprague-Dawley rat at 10 mg/kg after 15 to 1440 mins by UPLC/MS analysis. It counts as ADME, organism-based. The note with it: in vivo.
In data set [9] the target is T4, Acid ceramidase (Homo sapiens) (UniProt Q13510).
T4 sequence (whole entry): T2 sequence (Q13510 whole entry)
As to the kind of experiment: Inhibition of human acid ceramidase expressed in HEK293 cells at 50 uM using N-[(1S,2R)-2-hydroxy-1-(hydroxymethyl)-4-(2-oxochromen-7-yl)-oxybutyl]dodecanamide as substrate preincubated for 10 mins followed by substrate addition measured after 3 hrs by fluorescence assay relative to control. It counts as cell-based. An outline of the steps: as §1

Activity calls are given as the source filed them. The rule behind the calls is not given here.

In general, IC50 refers to the concentration needed to halve the response being measured. For `CN1C[C@H](NC(=O)OCCCCC2CCCCC2)C1=O`, the concentration for half-maximal inhibition (IC50) in data set [1] worked out at 1980 nM.

Regarding `COC(=O)N1C[C@H](NC(=O)OCCCCC2CCCCC2)C1=O`, the IC50 in [1] amounted to 7180 nM.

Take `C[C@H]1[C@H](NC(=O)OCCCCC2CCCCC2)C(=O)N1OC(C)(C)C`: the IC50 in data set [1] was more than 50000 nM.

As for `CON1C[C@H](NC(=O)OCCCCC2CCCCC2)C1=O`, in data set [1], the concentration for half-maximal inhibition (IC50) came to 16 nM.

By inhibition is commonly meant how much of the control response was suppressed. As to `C[C@H]1[C@H](NC(=O)OCCCCC2CCCCC2)C(=O)N1Oc1ccc(S(C)(=O)=O)cc1`, the IC50 against Acid ceramidase stood at 2020 nM. Further, the inhibition result with Mus musculus [2] and in the data set on Mus musculus [6] was “Active” in each case. Also, the half-life at 2 µM in [3] and in data set [7] was less than 5 min in each case. In addition, the half-life at 1 µM in data set [4] was 727 min. In data set [5], the inhibition was more than 50%.

`C[C@H]1[C@H](NC(=O)OCCCCC2CCCCC2)C(=O)N1Oc1ccccc1` yielded an IC50 against Acid ceramidase of 300 nM. Besides, the half-life at 2 µM in data set [3] and in data set [7] was less than 5 min each time. Also, the Ratio IC50 in the data set listed under Homo sapiens came out at 13. The half-life at 1 µM in [4] was more than 1440 min. In addition, the remaining at 24 h, 1 µM in data set [8] was 63%. Moreover, the inhibition in data set [5] is more than 50%.

With `CCCCCCCCC(=O)N[C@H]1CNC1=O`, the F with Rattus norvegicus is given as 67%. The half-life at 2 µM in [7] turned out to be 130 min.

As for `CON1C[C@@H](NC(=O)OCCCCC2CCCCC2)C1=O`, in [1], the IC50 was found to be 56 nM.

Consider `C[C@H]1[C@H](NC(=O)OCCCCC2CCCCC2)C(=O)N1OCCCS(C)(=O)=O`, for which the half-life at 2 µM in data set [3] and in data set [7] was less than 5 min each time. The Ratio IC50 in the data set filed under Homo sapiens was more than 1000. Further, the half-life at 1 µM in data set [4] is more than 1440 min. The remaining at 24 h, 1 µM in [8] was 67%. For the same compound, the inhibition in data set [5] and in data set [9] was more than 50% in each case.

As for `CC(=O)N1C[C@H](NC(=O)OCCCCC2CCCCC2)C1=O`, the 50% inhibitory concentration (IC50) in data set [1] was more than 50000 nM.

Turning to `CON1C(=O)[C@@H](NC(=O)OCCCCC2CCCCC2)[C@@H]1C`, the half-life at 2 µM in data set [3] and in data set [7] was less than 5 min in each case. In [4], the half-life at 1 µM is more than 1440 min. Besides, the remaining at 24 h, 1 µM in data set [8] turned out to be 97%. Besides, the inhibition in [5] and in data set [9] was more than 50% each time.
